Experimental data as given in ChEMBL document CHEMBL3734652, “Pyrrolo[3,4-c]pyridine-1,3(2H)-diones: A Novel Antimycobacterial Class Targeting Mycobacterial Respiration” (J Med Chem, 2015).
In brackets after ≈: the same amount, converted by molar mass.

Columns and labels:
[1] = system: Mycobacterium tuberculosis; test: Antimicrobial activity against Mycobacterium tuberculosis H37RvMA under GAST/Fe medium assessed as growth inhibition after 14 days by alamar blue assay; format: functional; conditions: 336 h
How it was run: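 Broth microdilution in GAST/Fe medium against fully virulent Mtb H37RvMa or its derived strains (cytochrome bd oxidase deletion ΔcydKO; qcrB Ala317Thr point mutant). Plates were incubated 14 days, growth was read by Alamar Blue, and MIC90 was taken as the potency value.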

Vero = test: Cytotoxicity against African green monkey Vero cells assessed as cell viability by MTT assay; format: cell-based; conditions: Chlorocebus sabaeus
How it was run: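 VERO kidney epithelial cells from African green monkey were exposed to compounds at concentrations up to 100 μM, and IC₅₀ was reported.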

[2] = Kinetic solubility in FaSSIF at pH 6.5 after 2 hours at 25 degC by shake flask method; format: physicochemical; conditions: read-out: Kinetic_solubility
[3] = Metabolic stability in human liver microsomes assessed as residual compound at 0.1 uM after 30 mins by LC-MS/MS method in presence or absence of NADPH; format: ADME; conditions: read-out: Stability
[4] = Metabolic stability in mouse liver microsomes assessed as residual compound at 0.1 uM after 30 mins by LC-MS/MS method in presence or absence of NADPH; format: ADME; conditions: read-out: Stability
[5] = Metabolic stability in rat liver microsomes assessed as residual compound at 0.1 uM after 30 mins by LC-MS/MS method in presence or absence of NADPH; format: ADME; conditions: read-out: Stability
[6] = system: Mycobacterium tuberculosis; test: Antimicrobial activity against GFP expressing recombinant Mycobacterium tuberculosis H37RvMA under GAST/Fe medium assessed as growth inhibition after 14 days by broth microdilution method; format: functional; conditions: 336 h
[7] = Half life in human plasma at 0.1 uM by LC-MS/MS method; format: ADME, cell-free
Liver microsome [8] = test: Intrinsic clearance in rat liver microsomes assessed per mg of protein at 0.1 uM by LC-MS/MS method in presence or absence of NADPH; format: ADME
[9] = system: Mycobacterium tuberculosis; test: Antimicrobial activity against GFP expressing recombinant Mycobacterium tuberculosis H37RvMA under 7H9 medium assessed as growth inhibition after 14 days by broth microdilution method; format: functional; conditions: 336 h
[10] = Intrinsic clearance in mouse liver microsomes assessed per mg of protein at 0.1 uM by LC-MS/MS method in presence or absence of NADPH; format: ADME
Liver microsome [11] = test: Intrinsic clearance in human liver microsomes assessed per mg of protein at 0.1 uM by LC-MS/MS method in presence or absence of NADPH; format: ADME
[12] = Metabolic stability in human liver S9 fractions assessed as residual compound at 0.1 uM after 40 mins by LC-MS/MS method in presence or absence of NADPH; format: ADME; conditions: read-out: Stability
[13] = Octanol-phosphate buffer partition coefficient, log D of the compound at 100 uM at pH 7.4 after 3 hrs by shake flask method; format: physicochemical
[14] = system: Mycobacterium tuberculosis; test: Antimicrobial activity against clinical isolates of Mycobacterium tuberculosis SAWC 3385 Cas1/Delhi under 7H9 medium assessed as growth inhibition after 14 days by alamar blue assay; format: functional; conditions: 336 h
[15] = system: Mycobacterium tuberculosis; test: Antimicrobial activity against clinical isolates of Mycobacterium tuberculosis SAWC 3906 Atyp-beijing under 7H9 medium assessed as growth inhibition after 14 days by alamar blue assay; format: functional; conditions: 336 h
[16] = system: Mycobacterium tuberculosis; test: Antimicrobial activity against clinical isolates of Mycobacterium tuberculosis SAWC 3933 LCC under 7H9 medium assessed as growth inhibition after 14 days by alamar blue assay; format: functional; conditions: 336 h
[17] = system: Mycobacterium tuberculosis; test: Antimicrobial activity against clinical isolates of Mycobacterium tuberculosis SAWC 2371 Haarlem under 7H9 medium assessed as growth inhibition after 14 days by alamar blue assay; format: functional; conditions: 336 h
Liver = test: Drug level in BALB/c mouse liver microsomes treated with 7-Amino-2-benzyl-4-methyl-6-(3-methyl-1,2,4-oxadiazol-5-yl)-1H-pyrrolo[3,4-c]pyridine-1,3(2H)-dione at 10 uM after 1 hr by LC-MS analysis; format: ADME
Plasma = test: Drug metabolism in C57/BL6 mouse plasma treated with 7-Amino-2-benzyl-4-methyl-6-(3-methyl-1,2,4-oxadiazol-5-yl)-1H-pyrrolo[3,4-c]pyridine-1,3(2H)-dione by LC-MS analysis; format: ADME, cell-free

Compound	MIC90 [1] [µM]	solubility kinetic at 2 h [2] [µM]	further results
Cc1nc(-c2nc(C(F)(F)F)no2)c(N)c2c1C(=O)N(Cc1ccccc1)C2=O	20 (≈ 8.07 µg/mL)	< 5	IC50 (Vero): > 100 µM; remaining at 0.5 h, 0.1 µM [3]: 100%; remaining at 0.5 h, 0.1 µM [4]: 20%; remaining at 0.5 h, 0.1 µM [5]: 83%
Cc1noc(-c2nc(C)c3c(c2N)C(=O)N(Cc2ccc(S(C)(=O)=O)cc2)C3=O)n1	0.31 (≈ 0.133 µg/mL)	< 5	
Cc1noc(-c2nc(C)c3c(c2N)C(=O)N(Cc2ccc(N4CCCC4=O)cc2)C3=O)n1	> 160	< 5	
Cc1noc(-c2nc(C)c3c(c2N)C(=O)N(CC2CCNCC2)C3=O)n1	> 160	160 (≈ 57 µg/mL)	
COc1ccc(CN2C(=O)c3c(C)nc(-c4nc(C)no4)c(N)c3C2=O)cc1	< 0.156	< 5	
COC(=O)c1nc(C)c2c(c1N)C(=O)N(Cc1ccccc1)C2=O	0.15 (≈ 0.0488 µg/mL)	7.4 (≈ 2.41 µg/mL)	
CCOC(=O)c1ncc2c(c1N)C(=O)N(Cc1ccccc1)C2=O	20 (≈ 6.51 µg/mL)		
Cc1noc(-c2nc(C)c3c(c2N)C(=O)N(Cc2ccc(C#N)cc2)C3=O)n1	> 160	< 5	
Cc1noc(-c2nc(C)c3c(c2N)C(=O)N(Cc2ccc(OC(F)(F)F)cc2)C3=O)n1	0.62 (≈ 0.269 µg/mL)	< 5	
Cc1nnc(-c2nc(C)c3c(c2N)C(=O)N(Cc2ccccc2)C3=O)o1	> 160	< 5	IC50 (Vero): > 100 µM; remaining at 0.5 h, 0.1 µM [3]: 63%; remaining at 0.5 h, 0.1 µM [4]: 57%; remaining at 0.5 h, 0.1 µM [5]: 50%
Cc1noc(-c2nc(C)c3c(c2N)C(=O)N(Cc2ccc(Oc4ccc(F)cc4)cc2)C3=O)n1	< 0.156	23.8 (≈ 10.9 µg/mL)	
Cc1noc(-c2nc(C)c3c(c2N)C(=O)N(Cc2ccc(-n4cccn4)cc2)C3=O)n1	40 (≈ 16.6 µg/mL)	< 5	
Cc1noc(-c2nc(C)c3c(c2N)C(=O)N(Cc2ccc(F)cc2)C3=O)n1	0.31 (≈ 0.114 µg/mL)	< 5	
Cc1noc(-c2nc(C)c3c(c2N)C(=O)N(Cc2ccc(Br)cc2)C3=O)n1	< 0.156	< 5	
CCOC(=O)c1nc(C)c2c(c1N)C(=O)N(c1ccccc1)C2=O	> 160	5 (≈ 1.63 µg/mL)	
Cc1noc(-c2nc(C)c3c(c2N)C(=O)N(Cc2ccc(SC(F)(F)F)cc2)C3=O)n1	1.2 (≈ 0.539 µg/mL)	< 5	
Cc1noc(-c2nc(C)c3c(c2N)C(=O)N(Cc2cccc(C(F)(F)F)c2)C3=O)n1	< 0.156	< 5	
Cc1noc(-c2nc(C)c3c(c2N)C(=O)N(Cc2cccc(OC(F)(F)F)c2)C3=O)n1	0.0637 (≈ 0.0276 µg/mL)	6.3 (≈ 2.73 µg/mL)	MIC90 [6]: 0.052 µM; half-life at 0.1 µM [7]: > 6 h; IC50 (Vero): > 100 µM; CLint (Liver microsome [8]): 32.4 µL/min/mg; MIC90 [9]: > 20 µM; CLint [10]: 65.7 µL/min/mg; CLint (Liver microsome [11]): 15.4 µL/min/mg; remaining at 40 min, 0.1 µM [12]: 93%; logD at 3 h, 100 µM [13]: 3.64
Cc1nc(C(=O)NO)c(N)c2c1C(=O)N(Cc1ccccc1)C2=O	> 160		remaining at 0.5 h, 0.1 µM [3]: 80%; remaining at 0.5 h, 0.1 µM [4]: 58%; remaining at 0.5 h, 0.1 µM [5]: 46%
CNC(=O)c1nc(C)c2c(c1N)C(=O)N(Cc1ccccc1)C2=O	> 160	41 (≈ 13.3 µg/mL)	
Cc1noc(-c2nc(C)c3c(c2N)C(=O)N(Cc2ccc(OC(F)F)cc2)C3=O)n1	< 0.156	< 5	
CCCOC(=O)c1nc(C)c2c(c1N)C(=O)N(Cc1ccccc1)C2=O	< 0.156	< 5	remaining at 0.5 h, 0.1 µM [3]: 3.4%; remaining at 0.5 h, 0.1 µM [4]: 8.8%; remaining at 0.5 h, 0.1 µM [5]: 3.3%
COc1ccccc1CN1C(=O)c2c(C)nc(-c3nc(C)no3)c(N)c2C1=O	0.31 (≈ 0.118 µg/mL)	< 5	

Compound	MIC90 [1] [µM]	solubility kinetic at 2 h [2] [µM]	further results
Cc1nc(C(=O)OC2CC2)c(N)c2c1C(=O)N(Cc1ccccc1)C2=O	1.25 (≈ 0.439 µg/mL)	202 (≈ 71 µg/mL)	remaining at 0.5 h, 0.1 µM [3]: 61%; remaining at 0.5 h, 0.1 µM [4]: 36%; remaining at 0.5 h, 0.1 µM [5]: 9.6%
Cc1noc(-c2nc(C)c3c(c2N)C(=O)N(Cc2ccccc2Cl)C3=O)n1	1.25 (≈ 0.48 µg/mL)	< 5	
Cc1noc(-c2nc(C)c3c(c2N)C(=O)N(Cc2ccc(-c4ccncc4)cc2)C3=O)n1	160 (≈ 68.2 µg/mL)	< 5	
Cc1noc(-c2nc(C)c3c(c2N)C(=O)N(Cc2ccc(Cl)cc2)C3=O)n1	0.62 (≈ 0.238 µg/mL)	< 5	
Cc1noc(-c2nc(C)c3c(c2N)C(=O)N(Cc2ccc(N(C)C)cc2)C3=O)n1	20 (≈ 7.85 µg/mL)	7.4 (≈ 2.9 µg/mL)	
Cc1noc(-c2nc(C)c3c(c2N)C(=O)N(Cc2ccccc2C(F)(F)F)C3=O)n1	> 160	< 5	
Cc1noc(-c2nc(C)c3c(c2N)C(=O)N(Cc2ccncc2)C3=O)n1	20 (≈ 7.01 µg/mL)	26.4 (≈ 9.25 µg/mL)	
COc1cccc(CN2C(=O)c3c(C)nc(-c4nc(C)no4)c(N)c3C2=O)c1	< 0.156	< 5	MIC90 [14]: 0.075 µM (≈ 0.0285 µg/mL); MIC90 [15]: 0.075 µM (≈ 0.0285 µg/mL); MIC90 [16]: 0.15 µM (≈ 0.0569 µg/mL); MIC90 [17]: 0.3 µM (≈ 0.114 µg/mL)
Cc1noc(-c2nc(C)c3c(c2N)C(=O)N(C(C)c2ccccc2)C3=O)n1 (stereo unspecified)	1.25 (≈ 0.454 µg/mL)	10.9 (≈ 3.96 µg/mL)	
Cc1nc(C#N)c(N)c2c1C(=O)N(Cc1ccccc1)C2=O	> 160	< 5	remaining at 0.5 h, 0.1 µM [3]: 98%; remaining at 0.5 h, 0.1 µM [4]: 99%; remaining at 0.5 h, 0.1 µM [5]: 100%
Cc1noc(-c2nc(C)c3c(c2N)C(=O)N(CC2CCOCC2)C3=O)n1	20 (≈ 7.15 µg/mL)	5.7 (≈ 2.04 µg/mL)	
Cc1noc(-c2nc(C)c3c(c2N)C(=O)N(Cc2ccccc2F)C3=O)n1	0.3 (≈ 0.11 µg/mL)	< 5	
Cc1noc(-c2nc(C)c3c(c2N)C(=O)N(Cc2ccc(Cl)cn2)C3=O)n1	2.5 (≈ 0.962 µg/mL)	< 5	
COC(=O)c1nc(C)c2c(c1N)C(O)N(Cc1ccccc1)C2=O (stereo unspecified)	2.5 (≈ 0.818 µg/mL)	200 (≈ 65.5 µg/mL)	IC50 (Vero): > 100 µM; remaining at 0.5 h, 0.1 µM [3]: 55%; remaining at 0.5 h, 0.1 µM [4]: 69%; remaining at 0.5 h, 0.1 µM [5]: 70%
CCOC(=O)c1nc(C)c2c(c1N)C(=O)N(Cc1ccccc1)C2O (stereo unspecified)	0.144 (≈ 0.0492 µg/mL)	41.5 (≈ 14.2 µg/mL)	IC50 (Vero): > 100 µM; remaining at 0.5 h, 0.1 µM [3]: 99%; remaining at 0.5 h, 0.1 µM [4]: 89%; remaining at 0.5 h, 0.1 µM [5]: 81%
Cc1noc(-c2nc(C)c3c(c2N)C(=O)N(Cc2ccc(C(F)(F)F)cc2)C3=O)n1	20 (≈ 8.35 µg/mL)	< 5	
Cc1nc(C(=O)N(C)C)c(N)c2c1C(=O)N(Cc1ccccc1)C2=O	> 160	172 (≈ 58.2 µg/mL)	IC50 (Vero): > 100 µM; remaining at 0.5 h, 0.1 µM [3]: 72%; remaining at 0.5 h, 0.1 µM [4]: 47%; remaining at 0.5 h, 0.1 µM [5]: 51%
Cc1nc(C(N)=O)c(N)c2c1C(=O)N(Cc1ccccc1)C2=O	> 160	< 5	Drug metabolism (Liver): metabolite_detected; Drug metabolism (Plasma): metabolite_detected
Cc1noc(-c2nc(C)c3c(c2N)C(=O)N(Cc2ccc(CO)cc2)C3=O)n1	0.62 (≈ 0.235 µg/mL)	< 5	
Cc1nc(C(=O)NC#N)c(N)c2c1C(=O)N(Cc1ccccc1)C2=O	> 160	185 (≈ 62 µg/mL)	remaining at 0.5 h, 0.1 µM [3]: 99%; remaining at 0.5 h, 0.1 µM [4]: 95%; Drug metabolism (Liver): metabolite_detected; remaining at 0.5 h, 0.1 µM [5]: 92%; Drug metabolism (Plasma): metabolite_detected
Cc1noc(-c2nc(C)c3c(c2N)C(=O)N(Cc2ccc(C(N)=O)cc2)C3=O)n1	> 160	< 5	
Cc1noc(-c2nc(C)c3c(c2N)C(=O)N(Cc2cccc(F)c2)C3=O)n1	< 0.156	< 5	
CO[C@H]1/C=C/O[C@@]2(C)Oc3c(C)c(O)c4c(O)c(c(/C=N/N5CCN(C)CC5)c(O)c4c3C2=O)NC(=O)/C(C)=C\C=C\[C@H](C)[C@H](O)[C@@H](C)[C@@H](O)[C@@H](C)[C@H](OC(C)=O)[C@@H]1C [RIFAMPIN]	0.009 (≈ 0.00741 µg/mL)		
